Test system: Fibroblast
Test: Multiplex assay against human fibroblast
Assay type: toxicity, cell-based
Method in brief: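 Cells were classed with CellPathfinder machine-learning gating, first as Hoechst high-intensity objects or normal cells, then (normal cells) as healthy, pyknosed or fragmented nuclei, and finally (pyknosed cells) as mitotic or apoptotic. Staining of live cells at seeding used Hoechst33342, BioTracker Green Microtubule Cytoskeleton Dye, MitoTracker Red and Annexin V Alexa Fluor 680, with imaging on a CQ1 microscope at 37°C and 5% CO2 after compound addition. Tubulin, mitochondrial-mass and membrane-permeability phenotypes are per cents of healthy-nucleus cells.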

[1] = 12 h, 1 µM, compound concentration 1 uM, replicate 1
[2] = 12 h, 1 µM, compound concentration 1 uM, replicate 2
[3] = 12 h, 10 µM, compound concentration 10 uM, replicate 1
[4] = 12 h, 10 µM, compound concentration 10 uM, replicate 2
[5] = 24 h, 1 µM, compound concentration 1 uM, replicate 1
[6] = 24 h, 1 µM, compound concentration 1 uM, replicate 2
[7] = 24 h, 10 µM, compound concentration 10 uM, replicate 1
[8] = 24 h, 10 µM, compound concentration 10 uM, replicate 2
[9] = 48 h, 1 µM, compound concentration 1 uM, replicate 1
[10] = 48 h, 1 µM, compound concentration 1 uM, replicate 2
[11] = 48 h, 10 µM, compound concentration 10 uM, replicate 1
[12] = 48 h, 10 µM, compound concentration 10 uM, replicate 2

COc1cc2c(NC3CCN(C(C)C)CC3)nc(N3CCC(F)(F)CC3)nc2cc1OCCCN1CCCC1
Population Apoptotic (%) [1]: 70%
Population Fragmented Nuclei (%) [1]: 30%
Population Healthy Nuclei (%) [1]: 48%
Population Hoechst High Intensity Objects (%) [1]: 11%
Population Membrane Permeable-Phenotype (%) [1]: 16%
Population Mitochondria Different-Phenotype (%) [1]: 11%
Population Mitotic Cells (%) [1]: 29%
Population Normal (%) [1]: 88%
Population Pyknosed Nuclei (%) [1]: 21%
Population Tubulin-Different-Phenotype (%) [1]: 38%
Total Cell Count [1]: 127
Population Apoptotic (%) [2]: 30%
Population Fragmented Nuclei (%) [2]: 20%
Population Healthy Nuclei (%) [2]: 67%
Population Hoechst High Intensity Objects (%) [2]: 5%
Population Membrane Permeable-Phenotype (%) [2]: 3%
Population Mitochondria Different-Phenotype (%) [2]: 22%
Population Mitotic Cells (%) [2]: 70%
Population Normal (%) [2]: 94%
Population Pyknosed Nuclei (%) [2]: 11%
Population Tubulin-Different-Phenotype (%) [2]: 19%
Total Cell Count [2]: 105
Population Apoptotic (%) [3]: 61%
Population Fragmented Nuclei (%) [3]: 16%
Population Healthy Nuclei (%) [3]: 47%
Population Hoechst High Intensity Objects (%) [3]: 33%
Population Membrane Permeable-Phenotype (%) [3]: 10%
Population Mitochondria Different-Phenotype (%) [3]: 13%
Population Mitotic Cells (%) [3]: 38%
Population Normal (%) [3]: 66%
Population Pyknosed Nuclei (%) [3]: 35%
Population Tubulin-Different-Phenotype (%) [3]: 35%
Total Cell Count [3]: 239
Population Apoptotic (%) [4]: 66%
Population Fragmented Nuclei (%) [4]: 11%
Population Healthy Nuclei (%) [4]: 76%
Population Hoechst High Intensity Objects (%) [4]: 8%
Population Membrane Permeable-Phenotype (%) [4]: 66%
Population Mitochondria Different-Phenotype (%) [4]: 97%
Population Mitotic Cells (%) [4]: 33%
Population Normal (%) [4]: 91%
Population Pyknosed Nuclei (%) [4]: 11%
Population Tubulin-Different-Phenotype (%) [4]: 97%
Total Cell Count [4]: 89
Population Apoptotic (%) [5]: 65%
Population Fragmented Nuclei (%) [5]: 35%
Population Healthy Nuclei (%) [5]: 47%
Population Hoechst High Intensity Objects (%) [5]: 20%
Population Membrane Permeable-Phenotype (%) [5]: 15%
Population Mitochondria Different-Phenotype (%) [5]: 4%
Population Mitotic Cells (%) [5]: 34%
Population Normal (%) [5]: 79%
Population Pyknosed Nuclei (%) [5]: 17%
Population Tubulin-Different-Phenotype (%) [5]: 34%
Total Cell Count [5]: 167
Population Apoptotic (%) [6]: 29%
Population Fragmented Nuclei (%) [6]: 14%
Population Healthy Nuclei (%) [6]: 68%
Population Hoechst High Intensity Objects (%) [6]: 8%
Population Membrane Permeable-Phenotype (%) [6]: 2%
Population Mitochondria Different-Phenotype (%) [6]: 7%
Population Mitotic Cells (%) [6]: 70%
Population Normal (%) [6]: 91%
Population Pyknosed Nuclei (%) [6]: 16%
Population Tubulin-Different-Phenotype (%) [6]: 12%
Total Cell Count [6]: 113
Population Apoptotic (%) [7]: 63%
Population Fragmented Nuclei (%) [7]: 22%
Population Healthy Nuclei (%) [7]: 42%
Population Hoechst High Intensity Objects (%) [7]: 37%
Population Membrane Permeable-Phenotype (%) [7]: 4%
Population Mitochondria Different-Phenotype (%) [7]: 9%
Population Mitotic Cells (%) [7]: 36%
Population Normal (%) [7]: 62%
Population Pyknosed Nuclei (%) [7]: 35%
Population Tubulin-Different-Phenotype (%) [7]: 43%
Total Cell Count [7]: 271
Population Apoptotic (%) [8]: 90%
Population Fragmented Nuclei (%) [8]: 18%
Population Healthy Nuclei (%) [8]: 59%
Population Hoechst High Intensity Objects (%) [8]: 7%
Population Membrane Permeable-Phenotype (%) [8]: 82%
Population Mitochondria Different-Phenotype (%) [8]: 100%
Population Mitotic Cells (%) [8]: 9%
Population Normal (%) [8]: 92%
Population Pyknosed Nuclei (%) [8]: 22%
Population Tubulin-Different-Phenotype (%) [8]: 96%
Total Cell Count [8]: 112
Population Apoptotic (%) [9]: 52%
Population Fragmented Nuclei (%) [9]: 44%
Population Healthy Nuclei (%) [9]: 43%
Population Hoechst High Intensity Objects (%) [9]: 26%
Population Membrane Permeable-Phenotype (%) [9]: 12%
Population Mitochondria Different-Phenotype (%) [9]: 2%
Population Mitotic Cells (%) [9]: 47%
Population Normal (%) [9]: 73%
Population Pyknosed Nuclei (%) [9]: 12%
Population Tubulin-Different-Phenotype (%) [9]: 29%
Total Cell Count [9]: 231
Population Apoptotic (%) [10]: 69%
Population Fragmented Nuclei (%) [10]: 47%
Population Healthy Nuclei (%) [10]: 44%
Population Hoechst High Intensity Objects (%) [10]: 34%
Population Membrane Permeable-Phenotype (%) [10]: 6%
Population Mitochondria Different-Phenotype (%) [10]: 0%
Population Mitotic Cells (%) [10]: 30%
Population Normal (%) [10]: 65%
Population Pyknosed Nuclei (%) [10]: 7%
Population Tubulin-Different-Phenotype (%) [10]: 20%
Total Cell Count [10]: 249
Population Apoptotic (%) [11]: 37%
Population Fragmented Nuclei (%) [11]: 19%
Population Healthy Nuclei (%) [11]: 45%
Population Hoechst High Intensity Objects (%) [11]: 41%
Population Membrane Permeable-Phenotype (%) [11]: 6%
Population Mitochondria Different-Phenotype (%) [11]: 5%
Population Mitotic Cells (%) [11]: 62%
Population Normal (%) [11]: 58%
Population Pyknosed Nuclei (%) [11]: 35%
Population Tubulin-Different-Phenotype (%) [11]: 32%
Total Cell Count [11]: 362
Population Apoptotic (%) [12]: 23%
Population Fragmented Nuclei (%) [12]: 22%
Population Hoechst High Intensity Objects (%) [12]: 47%
Population Membrane Permeable-Phenotype (%) [12]: 4%
Population Mitochondria Different-Phenotype (%) [12]: 0%
Population Mitotic Cells (%) [12]: 76%
Population Normal (%) [12]: 52%
Population Pyknosed Nuclei (%) [12]: 32%
Population Tubulin-Different-Phenotype (%) [12]: 34%
Total Cell Count [12]: 426

Source: ChEMBL document CHEMBL4689842, “EUbOPEN Chemogenomics Library wave 1” (2021)
